Rows were chosen to be rich in hits. Some 2.5% of all compounds tested hit in one or more screens of this group.
FN deposit inh: fibronectin deposition inhibition; AH1F fibroblasts, Alexa488-fibronectin deposition fluorescence, overnight; inhibition, % at 12.6 µM; 0.086% of 350,000 active; AID 743247;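 active = mean inhibition across replicates of 30% or more, regardless of how many single replicates reach that level; inconclusive = mean under 30% yet at least half of replicates reach 30%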;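 also: positive control wells lacked labelled fibronectin entirely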
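Assay system: AH1F fibroblasts / Quantity: 10000 cells per well / Medium: DMEM plus 2% serum, read in PBS / Reagent: labelled fibronectin 24 nM / Dosing: single dose, pinned / Times: 1 h cell attachment, overnight exposure to compound and label / Signal: fluorescence, ex 485 nm, em 525 nm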
PAX8 reporter: lowers PAX8-driven luciferase in RMG-I cells | inhibition, % at 12.6 µM | RMG-I TPO-luciferase reporter, SteadyGlo, 24 h | AID 652154 | 1.2% of 360,000 active;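 active = mean replicate inhibition at least 60% with every replicate also reaching 60%; inconclusive = only one of the two criteria is met; inactive = mean below 60% and not all replicates reaching 60%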;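 also: luciferase light reporting Pax8 driven TPO promoter activity; plate controls were median of neutral control wells for no effect and mitoxantrone controls for full effect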
EWS-Fli inh: inhibitors of EWS/Fli oncoprotein transcriptional activity. 0.67% of 350,000 active. inhibition, % at 12.6 µM. A673 NR0B1-luciferase reporter, viability-normalised;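 active = mean inhibition of at least 50% after viability correction, with every replicate also passing that limit; inconclusive = mean reaches 50% but only one of two replicates passes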;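 also: firefly luciferase signal divided by Alamar Blue viability fluorescence both relative to DMSO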
HIV Env fusion: blocks HIV Env-driven cell-cell fusion | HeLa-JRFL Env/CEM21 cell fusion, luciferase | 1.1% of 360,000 active | inhibition, % at 12.3 µM;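 active = mean replicate inhibition score of at least 50 and every replicate individually at or above 50; inconclusive = only one of the two criteria met; inactive = mean below 50 and not all replicates reaching 50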;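 also: 0% = plate neutral controls and 100% = maraviroc near 300 nM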
N-glyco inh: N-linked glycosylation inhibition; D54 ERlucT glycosylation luciferase reporter, 24 h; percent of 100 nM tunicamycin response; reporter increase, % at 12.5 µM; 0.23% of 360,000 active; AID 588692;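 active = mean luciferase reporter signal, scaled so untreated is 0 and the glycosylation-blocking control 100, at or above a set limit in every replicate; inconclusive = mean reaches the limit but not every replicate does; inactive = mean below the limit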;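 also: luciferase carries N-glycosylation sites so blocking glycosylation raises the light; 0% = median of neutral control wells and 100% = median of 100 nM tunicamycin wells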
MLL AF4-AF9 inh: MLL-AF4/AF9 protein interaction inhibition; AlphaScreen, biotin-AF4 peptide binding to FLAG-AF9; inhibition, % at 10 µM; 0.47% of 350,000 active; AID 651704;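 active = every replicate reaching a set inhibition limit, whatever the replicate mean, cut at about 25% in these data; inconclusive = mean inhibition reaches that limit but some replicates miss it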;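 also: 0% = plate neutral control median and 100% = total signal loss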
Target sequence (P42568 whole entry, looked up): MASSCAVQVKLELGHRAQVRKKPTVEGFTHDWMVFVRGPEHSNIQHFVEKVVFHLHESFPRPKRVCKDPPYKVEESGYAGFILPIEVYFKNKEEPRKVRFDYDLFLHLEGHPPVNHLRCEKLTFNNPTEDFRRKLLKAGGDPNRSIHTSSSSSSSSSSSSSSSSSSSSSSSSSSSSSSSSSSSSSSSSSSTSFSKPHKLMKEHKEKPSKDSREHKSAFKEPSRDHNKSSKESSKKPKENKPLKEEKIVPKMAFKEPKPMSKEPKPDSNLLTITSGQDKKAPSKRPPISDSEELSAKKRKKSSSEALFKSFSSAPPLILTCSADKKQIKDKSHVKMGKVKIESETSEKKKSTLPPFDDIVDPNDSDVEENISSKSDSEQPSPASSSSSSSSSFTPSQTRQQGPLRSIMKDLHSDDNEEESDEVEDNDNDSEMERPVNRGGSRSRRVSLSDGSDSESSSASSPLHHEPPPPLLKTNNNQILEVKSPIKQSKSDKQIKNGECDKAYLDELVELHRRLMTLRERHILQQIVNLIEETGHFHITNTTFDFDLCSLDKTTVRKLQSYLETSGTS
Active calls of the source: *; u = inconclusive; x = no result shown; ! = a repeat was not active; [ ] = dose if it differs, or a comment.

SMILES	FN deposit inh	PAX8 reporter	EWS-Fli inh	HIV Env fusion	N-glyco inh	MLL AF4-AF9 inh
S=c1[nH]nc(-c2ccccc2Cl)n1/N=C/C=C/c1ccco1	3.6	0.3	13.6	1.7	0.7	47.3*
Cc1ccc(S(=O)(=O)N(C)C[C@@H]2OCc3ccccc3-c3c(n(C)c4ccccc34)C(=O)N([C@H](C)CO)C[C@@H]2C)cc1	-3.9	71.3*!	7.7	95.0*	-3.1	4.2
C[C@@H](O)C#Cc1ccc2c(c1)O[C@@H](CN(C)CC1CC1)[C@@H](C)CN([C@@H](C)CO)S2(=O)=O	x	x	-10.0	9.7[16.7 µM]	x	x
O=C(c1ccc(C(F)(F)F)cc1)N1CCC(=O)N(C(COCc2ccccc2)Cc2ccccc2)CC1 (stereo not given)	10.3	3.2	6.3	63.3*	-3.1	1.9
S=C(c1ccc(-c2cccc(Cl)c2)o1)N1CCCCC1	2.6	-145.2	-33.1	-103.1	-12.0	18.9
COCC(=O)Nc1ccc2c(c1)OC[C@H](C)N(CC1CCCCC1)C[C@H](C)[C@@H](OC)CN(C)C2=O	7.8	-9.8	0.8	x	x	4.0
Cc1noc(C)c1S(=O)(=O)N(C)C[C@@H]1Oc2ccc(NS(C)(=O)=O)cc2C(=O)N([C@H](C)CO)C[C@@H]1C	x	x	-3.4	x	x	x
Nc1nc(N)c2c(ccc3c2ccn3Cc2cccc([N+](=O)[O-])c2)n1	9.8	117.0*	39.5	7.0	-19.8	7.7
COc1c(Br)cc(Br)cc1/C=N/NC(=O)c1cccnc1	4.5	13.3	43.8	-0.8	30.2*	-1.3
CC(C)CC(COCc1ccc(C(F)(F)F)cc1)N1CCN(C(=O)c2ccc(C(F)(F)F)cc2)CCC1=O (stereo not given)	-13.5	21.4	7.2	57.5*	-5.4	x
CCCNC(=O)C[C@@H]1C[C@@H]2c3cc(NC(=O)Nc4ccccc4)ccc3O[C@@H]2[C@H](CO)O1	-21.5	6.3	2.9	16.4[16.7 µM]	x	x
Oc1cc2c(cc1C(c1ccc(Cl)c(Cl)c1)N1CCCC1)OCO2 (stereo not given)	6.4	-7.0	-5.5	0.5	2.6	26.7*
COCC(=O)N(C)C[C@@H]1Oc2ncc(-c3ccc(C)cc3)cc2C(=O)N([C@H](C)CO)C[C@@H]1C	8.0	x	-16.8	-7.1[16.7 µM]	x	-0.8
COc1ccc(C(NC(C)=O)c2ccc3cccnc3c2O)c(OC)c1 (stereo not given)	x	x	x	x	-5.5	x
CCc1ccc(NC(=O)CSc2nnc(-c3ccco3)o2)cc1	31.4*	-4.5	x	8.1	1.5	-0.1
CN1C(=O)c2cc(NS(=O)(=O)c3ccc(Cl)cc3)ccc2OC[C@@H]2O[C@@H](CC(=O)N3CCc4ccccc4C3)CC[C@@H]21	-6.0	37.6	16.6	6.3[16.7 µM]	x	-1.4
CO[C@@H]1CN(C)C(=O)c2cc(NC(=O)C3CCOCC3)ccc2OC[C@@H](C)N(C(=O)C2CCOCC2)C[C@H]1C	-1.2	-6.7	-3.9	x	x	1.6
COCC(=O)N1CCC2(CC1)CN(S(C)(=O)=O)[C@H](CO)c1c2c2ccc(OC)cc2n1C	x	x	-4.0	x	x	-3.3
CCC(C)NC(=O)C1CCCN(S(=O)(=O)c2ccc3c(c2)CC(C)N3C(C)=O)C1 (stereo not given)	-4.9	-2.3	4.3	58.7*	1.1	4.1
O=C(COc1cccc(NC(=O)c2ccccc2)c1)c1ccc(F)cc1	8.7	68.9*	-9.5	x	-0.4	5.7
C/C=C/c1ccc2c(c1)O[C@H](CN(C)Cc1ccc(C(=O)O)cc1)[C@H](C)CN([C@H](C)CO)S2(=O)=O	x	-22.1	-5.6	-28.3[16.7 µM]	x	4.0
O=C(c1ccccc1)N1CC2(C1)[C@H](c1ccccc1)[C@H](CO)N2Cc1cc(F)ccc1F	x	10.2	4.6	x	x	0.4
CO[C@H]1CN(C)C(=O)c2ccc(NC(=O)c3cnccn3)cc2OC[C@H](C)N(CCc2ccccc2)C[C@H]1C	1.8	-5.6	1.3	8.5[16.7 µM]	x	5.3
Fc1ccc(-c2nc3c4ccccc4ccn3c2Cc2ccsc2)cc1	4.1	-10.5	-18.0	56.6*	0.5	-2.1
O=C(C[C@@H]1CC[C@H]2[C@@H](COC[C@@H](O)CN2Cc2ccc3c(c2)OCO3)O1)Nc1ccccc1	-6.5	10.2	0.2	x	x	1.5
SMILES	FN deposit inh	PAX8 reporter	EWS-Fli inh	HIV Env fusion	N-glyco inh	MLL AF4-AF9 inh
C=CCC[C@H](Cc1ccc(F)cc1)C(=O)OC[C@H](Cc1c[nH]c2ccccc12)NC(=O)[C@@H](CC=C)CC(=O)N(CCO)Cc1ccccc1	8.2	28.6	5.0	24.6	-3.8	-0.8
Cc1noc(C)c1NC(=O)Nc1ccc2c(c1)C(=O)N([C@H](C)CO)C[C@H](C)[C@@H](CN(C)C(=O)NC(C)C)OCCCC[C@@H](C)O2	-2.0	-30.3	-2.3	x	x	-0.5
O=C(CCCN1C(=O)/C(=C/c2ccccc2)SC1=S)Nc1cccc(O)c1	x	66.3*	4.1	9.9	-1.7	9.5
O=C(CCNC(=O)c1ccc(Br)cc1)NNC(=O)COc1ccccc1F	0.2	10.6	-4.5	73.5*	0.9	-2.0
CCOc1ccc2nc(Cl)c(/C=C/C(=O)c3ccco3)cc2c1	3.4	-22.9	x	-55.3	10.2	x
COCC(=O)N1C[C@@H](C)[C@H](OC)CN(C)C(=O)c2ccc(NC(=O)Nc3cccc(F)c3)cc2OC[C@H]1C	-0.6	x	-8.6	x	x	x
CCCC#Cc1ccc2c(c1)O[C@H](CN(C)C(=O)CN(C)C)[C@H](C)CN([C@H](C)CO)S2(=O)=O	0.0	9.6	-10.7	20.4[16.7 µM]	x	3.9
C=CCOc1ccccc1CN(C(=O)CCl)c1ccc2c(c1)OCO2	2.6	120.8*	58.9*	-4.3	5.9	1.2
O=C(NCC1CC1)[C@@H]1[C@@H](CO)[C@@H]2Cn3c(ccc(-c4cccnc4)c3=O)[C@H]1N2Cc1nccs1	x	-4.8	-1.8	x	x	-0.1
COc1cccc(C(=O)Nc2ccc3c(c2)C(=O)N(C)[C@H]2CC[C@H](CC(=O)NCCCN4CCOCC4)O[C@H]2CO3)c1	-3.6	-8.5	-4.0	9.2[16.7 µM]	x	-2.7
C[C@H]1CN([C@@H](C)CO)C(=O)c2cc(NC(=O)Nc3ccccc3)ccc2O[C@@H]1CN(C)C(=O)Nc1cccc2ccccc12	x	x	11.3	-11.6[16.7 µM]	x	0.1
O=C(C[C@H]1C=C[C@@H](NC(=O)c2cccnc2)[C@H](CO)O1)NCCN1CCCCC1	-0.4	x	x	x	x	x
CCCNC(=O)N1CC2(CN(C(=O)CCC)C2)c2c(n(C)c3cc(OC)ccc23)[C@@H]1CO	x	x	-6.2	x	x	-9.8
CCOC(=O)c1c(CSc2cccs2)n(C)c2cc(Br)c(O)c(CN(C)C)c12	-3.8	-6.1	1.5	85.4*	-1.8	22.6
O=c1cc(SCc2ccccc2)nc[nH]1	-16.3	0.5	-4.7	2.3	1.4	38.5*
CC1=CC(=O)C2=C(C)CC[C@@H]3[C@H](OC(=O)[C@H]3C)[C@@H]12	-1.9	-10.0	-1.3	67.6*	4.3	-0.5
CN1OC[C@@H]2CN(C(=S)Nc3cc(C(F)(F)F)cc(C(F)(F)F)c3)[C@H](c3ccccc3Br)C[C@@H]21	-26.5	83.8*	10.5	20.0	x	x

Source: PubChem (Broad Institute)
